From ChEMBL document CHEMBL1122273, “5-sulfamoylorthanilic acids, a sulfonamide series with salidiuretic activity” (J Med Chem, 1983)
Calls of active or inactive are those of the source. No cut-off for these calls is given here.

Assays:
Canis familiaris [1] = assay: Saluretic activity in the dog measured as concentration of Na+ in urinary excretion (2 animals/dose) at (dose 1.56 mg/Kg, po); format: functional, Canis lupus familiaris, Urine
Method in brief: (§1)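 Male beagles trained to rest on a table and to accept stomach tube and catheter. Food withdrawn 24 h before, tap water ad libitum. Bladder emptied by catheter, then 20 mL/kg tap water by stomach tube. Catheterized hourly up to 8 h with 4 mL/kg water orally each time; first 2 h urine served as control. Oral dosing after second catheterization. Pooled 1–6 h urine; Na⁺/K⁺ by flame photometry, Cl⁻ argentometrically.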

Canis familiaris [2] = assay: Diuretic activity in the dog (2 animals/dose) at (dose 1.56 mg/Kg), when administered perorally; format: functional, Canis lupus familiaris, Urine
Method in brief: (§2)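 Trained male beagles, fasted 24 h with tap water ad libitum. Bladder emptied by catheter, then 20 mL/kg tap water by stomach tube, with 4 mL/kg water at each hourly catheterization up to 8 h. The first 2 h of urine served as control. Oral dosing came after the second catheterization, and 1–6 h urine was pooled. Na⁺ and K⁺ were measured by flame photometry, Cl⁻ argentometrically, in mequiv/kg.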

Canis familiaris [3] = assay: Saluretic activity in the dog measured as concentration of K+ in urinary excretion (2 animals/dose) (dose 1.56 mg/kg, p.o.); format: functional, Canis lupus familiaris, Urine; conditions: route oral
Method in brief: (§3)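 Male beagles trained to the procedures, food withdrawn 24 h before, tap water ad libitum. Bladder emptied by catheter, then 20 mL/kg tap water by stomach tube, plus 4 mL/kg orally at each hourly catheterization up to 8 h. The first 2 h of urine served as control. Compound given orally after the second catheterization. Urine from 1–6 h post-dose pooled; Na⁺ and K⁺ by flame photometry, Cl⁻ argentometrically, in mequiv/kg.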

Canis familiaris [4] = assay: Saluretic activity in the dog measured as concentration of Cl - in urinary excretion (2 animals/dose) at (dose 1.56 mg/Kg, po); format: functional, Canis lupus familiaris, Urine; method in brief: as §3
Rattus norvegicus [5] = species on record: Rattus norvegicus; assay: Diuretic activity in the rats, determined by a modified Lipschitz test; format: functional, Urine
Method in brief: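 Modified Lipschitz test: rats deprived of water 24 h, grouped in threes of similar weight in diuresis funnels. Oral dose of 50 mg/kg, suspended in 2% starch solution, by stomach tube.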

Rattus norvegicus [6] = species on record: Rattus norvegicus; assay: Saluretic activity in the rat measured as concentration of chloride in urine; format: functional
Method in brief: (§4)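 Rats deprived of food 24 h, water ad libitum, dosed 50 mg/kg by stomach tube as suspension in 2% starch, no extra water load. Groups of three in diuresis funnels; urine over first 5 h collected. Na⁺ and K⁺ by flame photometry, Cl⁻ argentometrically; expressed as mequiv/kg.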

Rattus norvegicus [7] = species on record: Rattus norvegicus; assay: Saluretic activity in the rat measured as concentration of K+ in urine; format: functional; method in brief: as §4
[8] = It is the ratio, measured as saluretic activity in the dog as concentration of Na+ in urinary excretion (dose 1.56 mg/Kg, po) to that of K; format: functional, Urine; method in brief: as §2
[9] = It is the ratio, measured as saluretic activity in the dog as concentration of Cl- in urinary excretion (dose 1.56 mg/Kg, po) to that of (Na+)+(K+); format: functional, Urine; method in brief: as §2
Rattus norvegicus [10] = species on record: Rattus norvegicus; assay: Saluretic activity in the rat measured as concentration of Na+ in urine; format: functional; method in brief: as §4
Canis familiaris [11] = assay: Saluretic activity in the dog measured as concentration of Na+ in urinary excretion (2 animals/dose) at (dose 0.1 mg/Kg, po); format: functional, Canis lupus familiaris, Urine; method in brief: as §1
Canis familiaris [12] = assay: Salidiuretic activity on the basis of the 1.56 mg/Kg po dog assay; compound was highly active; format: functional, organism-based; conditions: Canis lupus familiaris; Urine
Canis familiaris [13] = assay: Diuretic activity in the dog (2 animals/dose) at (dose 0.1 mg/Kg), when administered perorally; format: functional, Canis lupus familiaris, Urine; method in brief: as §2
Canis familiaris [14] = assay: Saluretic activity in the dog measured as concentration of K+ in urinary excretion (2 animals/dose) at (dose 1.56 mg/Kg, po); format: functional, Canis lupus familiaris, Urine; method in brief: as §1
Canis familiaris [15] = assay: Saluretic activity in the dog measured as concentration of K+ in urinary excretion (2 animals/dose) at (dose 0.1 mg/Kg, po); format: functional, Canis lupus familiaris, Urine; method in brief: as §3
Canis familiaris [16] = assay: Saluretic activity in the dog measured as concentration of Cl - in urinary excretion (2 animals/dose) at (dose 0.1 mg/Kg, po); format: functional, Canis lupus familiaris, Urine; method in brief: as §3
Rattus norvegicus [17] = assay: Salidiuretic activity on the basis of the 50 mg/kg po rat assay; compound was highly active; format: functional, organism-based; parameters: dose 50 mg/kg; conditions: Urine
[18] = It is the ratio, measured as saluretic activity in the dog as concentration of Cl- in urinary excretion (dose 0.1 mg/Kg, po) to that of (Na+)+(K+); format: functional, Urine; method in brief: as §2
[19] = It is the ratio, measured as saluretic activity in the dog as concentration of Na+ in urinary excretion (dose 0.1 mg/Kg, po) to that of K; format: functional, Urine; method in brief: as §2
Canis familiaris [20] = assay: Saluretic activity in the dog measured as concentration of Na+ in urinary excretion (2 animals/dose) at (dose 1.56 mg/Kg, perorally); format: functional, Canis lupus familiaris, Urine; method in brief: as §1
Canis familiaris [21] = assay: Saluretic activity in the dog measured as concentration of Na+ in urinary excretion (2 animals/dose) at (dose 6.25 mg/Kg, perorally); format: functional, Canis lupus familiaris, Urine; method in brief: as §1
Canis familiaris [22] = assay: Diuretic activity in the dog (2 animals/dose) at (dose 0.4 mg/Kg), when administered perorally; format: functional, Canis lupus familiaris, Urine; method in brief: as §2
Canis familiaris [23] = assay: Diuretic activity in the dog (2 animals/dose) at (dose 6.25 mg/Kg), when administered perorally; format: functional, Canis lupus familiaris, Urine; method in brief: as §2
Canis familiaris [24] = assay: Saluretic activity in the dog measured as concentration of K+ in urinary excretion (2 animals/dose) at (dose 0.4 mg/Kg, perorally); format: functional, Canis lupus familiaris, Urine; method in brief: as §3
Canis familiaris [25] = assay: Saluretic activity in the dog measured as concentration of K+ in urinary excretion (2 animals/dose) at (dose 1.56 mg/Kg, perorally); format: functional, Canis lupus familiaris, Urine; method in brief: as §3
Canis familiaris [26] = assay: Saluretic activity in the dog measured as concentration of Na+ in urinary excretion (2 animals/dose) at (dose 0.4 mg/Kg, perorally); format: functional, Canis lupus familiaris, Urine; method in brief: as §1
Canis familiaris [27] = assay: Saluretic activity in the dog measured as concentration of K+ in urinary excretion (2 animals/dose) at (dose 6.25 mg/Kg, perorally); format: functional, Canis lupus familiaris, Urine; method in brief: as §1
Canis familiaris [28] = assay: Saluretic activity in the dog measured as concentration of Cl - in urinary excretion (2 animals/dose) at (1.56 mg/Kg, perorally); format: functional, Canis lupus familiaris, Urine; method in brief: as §3
Canis familiaris [29] = assay: Saluretic activity in the dog measured as concentration of Cl - in urinary excretion (2 animals/dose) at (dose 6.25 mg/Kg, perorally); format: functional, Canis lupus familiaris, Urine; method in brief: as §3
Canis familiaris [30] = assay: Saluretic activity in the dog measured as concentration of Cl - in urinary excretion (2 animals/dose) at (dose 0.4 mg/Kg, perorally); format: functional, Canis lupus familiaris, Urine; method in brief: as §3
[31] = It is the ratio, measured as saluretic activity in the dog as concentration of Cl- in urinary excretion (dose 0.4 mg/kg perorally) to that of (Na+)+(K+); format: functional, Urine; conditions: route oral; method in brief: as §2
[32] = It is the ratio, measured as saluretic activity in the dog as concentration of Na+ in urinary excretion (dose 1.56 mg/Kg, perorally) to that of K; format: functional, Urine; method in brief: as §2
[33] = It is the ratio, measured as saluretic activity in the dog as concentration of Na+ in urinary excretion (dose 6.25 mg/Kg, perorally) to that of K; format: functional, Urine; method in brief: as §2
[34] = It is the ratio, measured as saluretic activity in the dog as concentration of Cl- in urinary excretion (dose 6.25 mg/Kg, perorally) to that of (Na+)+(K+); format: functional, Urine; method in brief: as §2
[35] = It is the ratio, measured as saluretic activity in the dog as concentration of Na+ in urinary excretion (dose 0.4 mg/Kg, perorally) to that of K; format: functional, Urine; method in brief: as §2
[36] = It is the ratio, measured as saluretic activity in the dog as concentration of Cl- in urinary excretion ( perorally) to that (Na++K+)

CCCC[S+]([O-])c1cc(NCc2ccco2)c(S(=O)(=O)[O-])cc1S(N)(=O)=O.[Na+] (stereo not given)
Saluretic activity (Canis familiaris [1]): 0.89 m equiv 6hr-1 kg-1 | Diuretic activity (Canis familiaris [2]): 34.9 ml kg-1 6hr-1 | Saldiuretic activity (Canis familiaris [3]): 0.35 (m equiv) 6hr-1 kg-1 | Saldiuretic activity (Canis familiaris [4]): 1.43 m equiv 6hr-1 kg-1 | Diuretic activity (Rattus norvegicus [5]): 1 mL/kg | Saluretic activity (Rattus norvegicus [6]): 1.4 m equiv 5hr-1 kg-1 | Saluretic activity (Rattus norvegicus [7]): 1 m equiv 5hr-1 kg-1 | Ratio [8]: 3 | Ratio [9]: 1 | Saluretic activity (Rattus norvegicus [10]): 0.9 m equiv 5hr-1 kg-1

NS(=O)(=O)c1cc(S(=O)(=O)[O-])c(NCc2cccs2)cc1S(=O)(=O)C1CCCCC1.[Na+]
Saluretic activity (Canis familiaris [11]): 3.18 m equiv 6hr-1 kg-1 | Saluretic activity (Canis familiaris [1]): 5.4 m equiv 6hr-1 kg-1 | Saldiuretic activity (Canis familiaris [12]): Active | Diuretic activity (Canis familiaris [13]): 47.4 ml kg-1 6hr-1 | Diuretic activity (Canis familiaris [2]): 66.7 ml kg-1 6hr-1 | Saluretic activity (Canis familiaris [14]): 1.05 m equiv 6hr-1 kg-1 | Saldiuretic activity (Canis familiaris [15]): 0.41 m equiv 6hr-1 kg-1 | Saldiuretic activity (Canis familiaris [4]): 6.39 m equiv 6hr-1 kg-1 | Saldiuretic activity (Canis familiaris [16]): 3.54 m equiv 6hr-1 kg-1 | Diuretic activity (Rattus norvegicus [5]): 4 mL/kg | Saluretic activity (Rattus norvegicus [6]): 8.7 m equiv 5hr-1 kg-1 | Saluretic activity (Rattus norvegicus [7]): 2.2 m equiv 5hr-1 kg-1 | Saldiuretic activity (Rattus norvegicus [17]): Active | Ratio [18]: 1 | Ratio [8]: 5.1 | Ratio [9]: 1 | Ratio [19]: 7.7 | Saluretic activity (Rattus norvegicus [10]): 7.3 m equiv 5hr-1 kg-1

NS(=O)(=O)c1cc(S(=O)(=O)[O-])c(NCc2ccco2)cc1Cl.[Na+]
Saluretic activity (Canis familiaris [20]): 2.61 m equiv 6hr-1 kg-1 | Saluretic activity (Canis familiaris [21]): 4.36 m equiv 6hr-1 kg-1 | Diuretic activity (Canis familiaris [22]): 37 ml kg-1 6hr-1 | Diuretic activity (Canis familiaris [2]): 42.4 ml kg-1 6hr-1 | Diuretic activity (Canis familiaris [23]): 66.5 ml kg-1 6hr-1 | Saluretic activity (Canis familiaris [24]): 0.19 m equiv 6hr-1 kg-1 | Saluretic activity (Canis familiaris [25]): 0.53 m equiv 6hr-1 kg-1 | Saluretic activity (Canis familiaris [26]): 0.45 m equiv 6hr-1 kg-1 | Saldiuretic activity (Canis familiaris [27]): 0.78 m equiv 6hr-1 kg-1 | Concentration of Cl- (Canis familiaris [28]): 3.24 m equiv 6hr-1 kg-1 | Saldiuretic activity (Canis familiaris [29]): 4.74 m equiv 6hr-1 kg-1 | Saluretic activity (Canis familiaris [30]): 0.69 m equiv 6hr-1 kg-1 | Diuretic activity (Rattus norvegicus [5]): 2.8 mL/kg | Saluretic activity (Rattus norvegicus [6]): 8.3 m equiv 5hr-1 kg-1 | Saluretic activity (Rattus norvegicus [7]): 2.3 m equiv 5hr-1 kg-1 | Ratio [31]: 1.1 | Ratio [32]: 4.9 | Ratio [33]: 5.6 | Ratio [34]: 0.9 | Ratio [35]: 2.3 | Saluretic activity (Rattus norvegicus [10]): 7.1 m equiv 5hr-1 kg-1 | Ratio [36]: 1
